Test results as given in ChEMBL document CHEMBL3425411, “Synthesis of β-Carboline-Based N-Heterocyclic Carbenes and Their Antiproliferative and Antimetastatic Activities against Human Breast Cancer Cells” (J Med Chem, 2015).
Active and inactive are the calls of the source. The calls are words filed in the database; no cut-off is given here.

Tests used:
MDA-MB-468 = assay: Cytotoxicity against human MDA-MB-468 cells assessed as growth inhibition after 24 to 72 hrs by MTT assay; assay type: functional, cell-based
Method in brief: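 About 5000 cells/well were grown 24 h in RPMI-1640 with 10% FBS, then given fresh medium with compound at various concentrations (from 10 mM DMSO stocks) for 24, 48 and 72 h. MTT (5 mg/mL stock) was added for 2 h and formazan dissolved in DMSO. Absorbance was read at 595 nm and expressed as percent proliferation versus DMSO control.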

MDA-MB-231 [1] = assay: Induction of apoptosis in human MDA-MB-231 cells assessed as early apoptotic cells at 12.5 uM after 24 hrs by annexin V-propidium iodide/Alexa Fluor 488 staining-based flow cytometric analysis (reference value: 4.05 to 4.68%); assay type: functional
MDA-MB-231 [2] = assay: Induction of apoptosis in human MDA-MB-231 cells assessed as late apoptotic cells at 12.5 uM after 24 hrs by annexin V-propidium iodide/Alexa Fluor 488 staining-based flow cytometric analysis (reference value: 2.08 to 3.78%); assay type: functional
Method in brief: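 MDA-MB-231 cells, about 2 × 10⁵ per well, seeded in triplicate and treated for 24 h in RPMI-1640 with 10% FBS. Stained with Alexa Fluor 488 annexin V and propidium iodide, then read by flow cytometry. AV+/PI+ events were counted as late apoptotic and reported as percentage of cells relative to control. Three independent experiments, mean ± SEM.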

MDA-MB-231 [3] = assay: Upregulation of cleaved caspase-3 expression in human MDA-MB-231 cells at 7.5 to 10 uM after 24 hrs by Western blot analysis; assay type: functional, cell-based
Method in brief: (§1)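 MDA-MB-231 cells treated 24 h, then lysed in RIPA buffer. 40 μg protein run on 10–15% SDS–PAGE and transferred to PVDF. Blocked in 5% milk, probed overnight at 4 °C with primary antibodies (phospho- and total ERK1/2, JNK, p38, cleaved caspase-3), then HRP secondary. ECL detection with β-actin as loading control. Blots representative of three experiments.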

MDA-MB-231 [4] = assay: Downregulation of Bcl-2 expression in human MDA-MB-231 cells at 7.5 to 10 uM after 24 hrs by Western blot analysis; assay type: functional, cell-based
Method in brief: (§2)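 Cells were treated for 24 h. Lysates were made in RIPA buffer, and 40 μg protein was resolved on 10–15% SDS-PAGE and transferred to PVDF. Membranes were blocked with 5% milk and probed overnight at 4 °C with primary antibodies, then HRP secondaries. Detection was by ECL with β-actin as loading control. Blots represent three independent experiments.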

MDA-MB-231 [5] = assay: Downregulation of Bcl-XL expression in human MDA-MB-231 cells at 7.5 to 10 uM after 24 hrs by Western blot analysis; assay type: functional, cell-based; method in brief: as §2
MDA-MB-231 [6] = assay: Downregulation of survivin expression in human MDA-MB-231 cells at 7.5 to 10 uM after 24 hrs by Western blot analysis; assay type: functional, cell-based; method in brief: as §2
MDA-MB-231 [7] = assay: Induction of apoptosis in human MDA-MB-231 cells assessed as PARP cleavage at 7.5 to 10 uM after 24 hrs by Western blot analysis; assay type: functional, cell-based; method in brief: as §2
MDA-MB-231 [8] = assay: Cell cycle arrest in human MDA-MB-231 cells assessed as accumulation at G0/G1 phase at 7.5 uM after 24 hrs by propidium iodide staining-based flow cytometric analysis (reference value: 44.3 to 47.1%); assay type: functional
MDA-MB-231 [9] = assay: Cell cycle arrest in human MDA-MB-231 cells assessed as accumulation at G0/G1 phase at 10 uM after 24 hrs by propidium iodide staining-based flow cytometric analysis (reference value: 44.3 to 47.1%); assay type: functional
MDA-MB-231 [10] = assay: Cell cycle arrest in human MDA-MB-231 cells assessed as accumulation at S phase at 10 uM after 24 hrs by propidium iodide staining-based flow cytometric analysis (reference value: 32.5 to 34.7%); assay type: functional
MDA-MB-231 [11] = assay: Cell cycle arrest in human MDA-MB-231 cells assessed as accumulation at G2/M phase at 10 uM after 24 hrs by propidium iodide staining-based flow cytometric analysis (reference value: 18.2 to 23.1%); assay type: functional
MDA-MB-231 [12] = assay: Downregulation of cyclin B expression in human MDA-MB-231 cells at 7.5 to 10 uM after 24 hrs by Western blot analysis; assay type: functional, cell-based; method in brief: as §2
MDA-MB-231 [13] = assay: Downregulation of CDC25C expression in human MDA-MB-231 cells at 7.5 to 10 uM after 24 hrs by Western blot analysis; assay type: functional, cell-based; method in brief: as §2
MDA-MB-231 [14] = assay: Downregulation of CDK1 expression in human MDA-MB-231 cells at 7.5 to 10 uM after 24 hrs by Western blot analysis; assay type: functional, cell-based; method in brief: as §2
MDA-MB-231 [15] = assay: Antimigratory activity against human MDA-MB-231 cells at 1 to 7.5 uM after 12 to 24 hrs by wound healing assay; assay type: functional, cell-based
Method in brief: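 2 × 10⁵ cells were plated in six-well plates and scratched with a 200 μL tip. Debris was removed, then cells were treated (0, 1, 2.5, 5, 7.5 μM; or 0–5 μM). The wound was photographed at 0, 12 and 24 h under 100× phase contrast. Area was measured as percent wound closure versus control. Three independent experiments, mean ± SEM.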

MDA-MB-231 [16] = assay: Antiinvasive activity against human MDA-MB-231 cells at 2.5 uM after 48 hrs by transwell assay; assay type: functional, cell-based
Method in brief: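 Matrigel (growth factor reduced, diluted in serum-free medium) coated on 8 μm pore polycarbonate transwell membranes, set 2 h at 37 °C. 30 000 cells/well seeded in RPMI-1640 with 1% FBS plus compound; lower chamber had 10% FBS as chemoattractant. After 48 h, non-invaded cells were swabbed off and invaded cells were methanol-fixed and stained with 0.1% crystal violet. At least 10 random fields were counted and expressed versus control.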

[17] = target: 72 kDa type IV collagenase (Homo sapiens) (UniProt P08253); assay: Inhibition of MMP-2 in human MDA-MB-231 cells at 1 to 7.5 uM after 24 hrs by gelatin zymographic method; assay type: cell-based
Method in brief: (§3)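 MDA-MB-231 cells, 1 × 10⁵ per well, treated 24 h with 0, 1, 2.5, 5 or 7.5 μM. Conditioned medium centrifuged and equal protein loaded on 8% SDS–PAGE containing 0.1% gelatin, run at 80 V. Triton X-100 washes, then developed 20 h at 37 °C in Tris-HCl pH 7.5 with NaCl, CaCl₂ and ZnCl₂. Coomassie stain, then destain.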

[18] = target: Matrix metalloproteinase-9 (Homo sapiens) (UniProt P14780); assay: Inhibition of MMP-9 in human MDA-MB-231 cells at 1 to 7.5 uM after 24 hrs by gelatin zymographic method; assay type: cell-based; method in brief: as §3
[19] = target: Mitogen-activated protein kinase; ERK1/ERK2 (Homo sapiens) (UniProt P27361+P28482); assay: Inhibition of ERK1/2 phosphorylation in human MDA-MB-231 cells at 7.5 to 10 uM after 24 hrs by Western blot analysis; assay type: cell-based; method in brief: as §1
[20] = target: c-Jun N-terminal kinase, JNK (Homo sapiens) (UniProt P45983+P53779+P45984); assay: Inhibition of SAPK/JNK phosphorylation in human MDA-MB-231 cells at 7.5 to 10 uM after 24 hrs by Western blot analysis; assay type: cell-based; method in brief: as §1
[21] = target: MAP kinase p38 (Homo sapiens) (UniProt O15264+Q15759+Q16539+P53778); assay: Induction of p38 MAPK phosphorylation in human MDA-MB-231 cells at 7.5 to 10 uM after 24 hrs by Western blot analysis; assay type: cell-based; method in brief: as §1

Chain of 72 kDa type IV collagenase (Homo sapiens) (P08253 110-660 limits assumed): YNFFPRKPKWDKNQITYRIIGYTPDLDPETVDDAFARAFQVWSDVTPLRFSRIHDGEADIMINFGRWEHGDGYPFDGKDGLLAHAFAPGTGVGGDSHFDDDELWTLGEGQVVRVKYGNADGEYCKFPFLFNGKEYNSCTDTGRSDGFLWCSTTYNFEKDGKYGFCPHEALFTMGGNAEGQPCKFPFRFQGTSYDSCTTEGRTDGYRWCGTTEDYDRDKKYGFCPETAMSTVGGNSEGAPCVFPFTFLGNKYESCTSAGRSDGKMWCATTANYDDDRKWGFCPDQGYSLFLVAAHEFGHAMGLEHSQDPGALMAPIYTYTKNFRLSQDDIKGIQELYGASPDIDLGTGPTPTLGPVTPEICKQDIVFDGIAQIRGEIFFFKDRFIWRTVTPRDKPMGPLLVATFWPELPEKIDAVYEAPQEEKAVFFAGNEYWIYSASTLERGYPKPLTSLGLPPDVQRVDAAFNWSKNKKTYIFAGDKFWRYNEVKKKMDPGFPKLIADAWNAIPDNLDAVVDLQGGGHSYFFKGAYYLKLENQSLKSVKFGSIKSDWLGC
Chain of Mitogen-activated protein kinase; ERK1/ERK2 (Homo sapiens) (P27361 whole entry, looked up): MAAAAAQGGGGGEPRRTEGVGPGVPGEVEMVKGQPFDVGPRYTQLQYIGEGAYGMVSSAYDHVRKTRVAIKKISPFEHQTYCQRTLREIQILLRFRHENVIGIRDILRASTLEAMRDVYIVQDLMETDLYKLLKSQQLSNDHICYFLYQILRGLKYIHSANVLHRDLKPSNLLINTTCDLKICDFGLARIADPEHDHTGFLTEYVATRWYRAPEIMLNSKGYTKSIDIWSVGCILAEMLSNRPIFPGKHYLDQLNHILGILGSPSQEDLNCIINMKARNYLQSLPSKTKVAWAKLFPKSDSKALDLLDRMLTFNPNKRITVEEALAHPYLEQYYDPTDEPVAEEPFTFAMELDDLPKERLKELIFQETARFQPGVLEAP
Chain of Mitogen-activated protein kinase; ERK1/ERK2 (Homo sapiens) (P28482 whole entry, looked up): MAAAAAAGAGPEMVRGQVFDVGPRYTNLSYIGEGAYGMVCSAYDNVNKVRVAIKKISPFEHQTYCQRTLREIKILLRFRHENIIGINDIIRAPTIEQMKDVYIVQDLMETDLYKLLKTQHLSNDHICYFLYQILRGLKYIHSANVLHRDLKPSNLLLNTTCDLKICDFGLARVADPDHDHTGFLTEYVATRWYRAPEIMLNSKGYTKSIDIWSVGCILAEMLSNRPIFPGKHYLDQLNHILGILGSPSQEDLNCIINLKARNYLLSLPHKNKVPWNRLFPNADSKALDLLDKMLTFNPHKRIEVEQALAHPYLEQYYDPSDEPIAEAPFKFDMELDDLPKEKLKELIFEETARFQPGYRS
Chain of Matrix metalloproteinase-9 (Homo sapiens) (P14780 whole entry): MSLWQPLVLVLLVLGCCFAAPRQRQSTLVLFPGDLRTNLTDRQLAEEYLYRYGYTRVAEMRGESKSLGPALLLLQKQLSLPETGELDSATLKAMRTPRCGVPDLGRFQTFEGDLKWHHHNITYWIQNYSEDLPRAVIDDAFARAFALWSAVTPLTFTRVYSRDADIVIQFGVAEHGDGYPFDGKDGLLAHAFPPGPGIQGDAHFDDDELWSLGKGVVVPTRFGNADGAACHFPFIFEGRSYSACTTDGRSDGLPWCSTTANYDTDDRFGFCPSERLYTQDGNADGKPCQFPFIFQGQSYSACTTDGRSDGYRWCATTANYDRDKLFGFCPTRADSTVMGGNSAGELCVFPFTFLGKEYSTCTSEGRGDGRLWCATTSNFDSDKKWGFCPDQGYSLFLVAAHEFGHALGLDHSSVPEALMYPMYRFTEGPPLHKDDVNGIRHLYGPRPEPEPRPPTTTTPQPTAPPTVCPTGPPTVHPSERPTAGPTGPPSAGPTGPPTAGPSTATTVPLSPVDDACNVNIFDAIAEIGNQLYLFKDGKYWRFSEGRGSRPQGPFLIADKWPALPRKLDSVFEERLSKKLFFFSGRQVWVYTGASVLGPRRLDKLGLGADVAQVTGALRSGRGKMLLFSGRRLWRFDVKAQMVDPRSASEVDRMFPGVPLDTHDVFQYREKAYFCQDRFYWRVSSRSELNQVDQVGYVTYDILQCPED

Row | inhibition [17] | inhibition [18] | inhibition [19] | SMILES | IC50 (MDA-MB-468) | Activity (MDA-MB-231 [1]) | Activity (MDA-MB-231 [2]) | Activity (MDA-MB-231 [3]) | Activity (MDA-MB-231 [4]) | Activity (MDA-MB-231 [5]) | Activity (MDA-MB-231 [6]) | Activity (MDA-MB-231 [7]) | Activity (MDA-MB-231 [8]) | Activity (MDA-MB-231 [9]) | Activity (MDA-MB-231 [10]) | Activity (MDA-MB-231 [11]) | Activity (MDA-MB-231 [12]) | Activity (MDA-MB-231 [13]) | Activity (MDA-MB-231 [14]) | Activity (MDA-MB-231 [15]) | Activity (MDA-MB-231 [16]) | other results
1 | Active | Active | Active | COC(=O)c1cc2c3ccccc3[nH]c2c2cn(-c3ccc(C)cc3Br)c[n+]12.[Cl-] | 5.78 µM | 64.96% | 17.42% | Active | Active | Active | Active | Active | 43% | 35.3% | 26.3% | 38.2% | Active | Active | Active | Active | Active | inhibition [20]: Active; Activity [21]: Active
2 | Active | Active | Active | COC(=O)c1cc2c3ccccc3[nH]c2c2cn(-c3ccc(C(F)(F)F)cc3)c[n+]12.[Cl-] | 11.1 µM | 31.17% | 13.43% | Active | Active | Active | Active | Active | 34.1% | 31.1% | 29.7% | 39% | Active | Active | Active | Active | Active | inhibition [20]: Active; Activity [21]: Active
3 |  |  |  | COC(=O)c1cc2c3ccccc3[nH]c2c2cn(-c3ccc(F)cc3Cl)c[n+]12.[Cl-] | 5.94 µM |  |  |  |  |  |  |  | 31.1% |  |  |  |  |  |  |  |  | 
